Calls of active or inactive are those of the source. No cut-off for these calls is given here.
Legend:
[1] = molecular target: Receptor-type tyrosine-protein kinase FLT3 (Homo sapiens) (UniProt P36888); experiment: Inhibition of FLT3 (unknown origin) assessed as reduction in kinase activity at 10 uM using ATP
MV4-11 [2] = experiment: Induction of caspase-3/7 activation in human MV4-11 cells at 20 uM after 24 hrs; assay type: functional, cell-based
How it was run: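 MV-4-11 cells treated 24 h, DMSO diluent as control; caspase-3/7 activity measured with Apo-ONE homogeneous caspase-3/7 kit per manufacturer, read on plate reader; expressed as relative activity.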

[3] = molecular target: CDK9/cyclin T1 (Homo sapiens) (UniProt O60563+P50750); experiment: Inhibition of CDK9/cyclinT1 (unknown origin) assessed as reduction in kinase activity at 10 uM using ATP; assay type: protein-complex assay
[4] = molecular target: T1, MAP kinase-interacting serine/threonine-protein kinase 1 (Homo sapiens, UniProt Q9BUB5); experiment: Inhibition of Mnk1 (unknown origin) pre-incubated for 10 mins before eIF4E peptide substrate addition by ADP-Glo kinase assay
Target sequence in this assay (Q9BUB5 whole entry): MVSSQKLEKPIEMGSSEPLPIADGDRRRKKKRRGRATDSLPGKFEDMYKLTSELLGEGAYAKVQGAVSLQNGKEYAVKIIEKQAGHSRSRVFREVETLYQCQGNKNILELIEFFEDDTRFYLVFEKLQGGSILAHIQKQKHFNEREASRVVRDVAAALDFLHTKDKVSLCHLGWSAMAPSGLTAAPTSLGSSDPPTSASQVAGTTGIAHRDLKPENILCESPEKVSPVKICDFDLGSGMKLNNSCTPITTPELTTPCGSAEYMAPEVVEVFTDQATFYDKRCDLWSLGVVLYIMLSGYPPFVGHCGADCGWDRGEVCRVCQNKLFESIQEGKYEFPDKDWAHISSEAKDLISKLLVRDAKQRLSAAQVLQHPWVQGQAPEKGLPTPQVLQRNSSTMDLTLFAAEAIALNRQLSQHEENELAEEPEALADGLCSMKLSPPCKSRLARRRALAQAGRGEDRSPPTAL

MV4-11 [5] = experiment: Effect on total Mnk1 protein level in human MV4-11 cells at 20 uM after 24 hrs by Western blotting method; assay type: functional, cell-based
How it was run: (§1)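 MV-4-11 cells in RPMI-1640 with 10% FBS, exposed 24 h (DMSO diluent control); Western blot probing Mnk1, eIF4E, p-eIF4E Ser209, Bcl-2, Mcl-1, cyclin D1, PARP, cleaved PARP; β-actin as loading control; HRP-conjugated anti-mouse/anti-rabbit IgG secondaries.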

MV4-11 [6] = experiment: Growth inhibition of human MV4-11 cells after 72 hrs by resazurin assay; assay type: functional; conditions: MV4-11, 72 h
[7] = molecular target: T1, MAP kinase-interacting serine/threonine-protein kinase 1; experiment: Inhibition of Mnk1 in human MV4-11 cells assessed as reduction in eIF4E Ser209 phosphorylation at 20 uM after 24 hrs by Western blotting method; assay type: cell-based; how it was run: as §1
Target sequence in this assay (Q9BUB5 whole entry, looked up): as the sequence (Q9BUB5 whole entry) above

[8] = molecular target: RAC-alpha serine/threonine-protein kinase (Homo sapiens) (UniProt P31749); experiment: Inhibition of PKBalpha (unknown origin) assessed as reduction in kinase activity at 10 uM using ATP
Sequence of RAC-alpha serine/threonine-protein kinase (Homo sapiens) (P31749 whole entry): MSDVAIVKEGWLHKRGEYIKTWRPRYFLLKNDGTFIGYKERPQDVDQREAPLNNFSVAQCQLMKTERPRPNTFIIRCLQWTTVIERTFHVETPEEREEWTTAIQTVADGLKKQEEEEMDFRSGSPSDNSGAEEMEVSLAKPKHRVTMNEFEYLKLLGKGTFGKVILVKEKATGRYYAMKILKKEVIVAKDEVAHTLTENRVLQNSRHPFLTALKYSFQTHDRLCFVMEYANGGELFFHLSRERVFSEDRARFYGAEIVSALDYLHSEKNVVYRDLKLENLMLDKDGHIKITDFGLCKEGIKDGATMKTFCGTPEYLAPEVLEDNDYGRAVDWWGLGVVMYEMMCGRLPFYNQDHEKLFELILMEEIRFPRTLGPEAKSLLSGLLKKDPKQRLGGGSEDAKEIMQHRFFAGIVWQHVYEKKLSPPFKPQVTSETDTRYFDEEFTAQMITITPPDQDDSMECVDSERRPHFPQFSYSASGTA

MV4-11 [9] = experiment: Induction of apoptosis in human MV4-11 cells assessed as late apoptotic cells level at 20 uM after 24 hrs by FITC annexin-V/PI staining based flow cytometry (reference value: 5.4%); assay type: functional
How it was run: (§2)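 MV-4-11 cells seeded at 8 × 10^4, overnight at 37 °C, 5% CO2, then treated 24 h (DMSO diluent control); pellets collected (300 × g, 5 min), stained with FITC annexin V/PI kit and analysed by flow cytometry within 1 h; apoptotic = annexin V+/PI− plus annexin V+/PI+ cells.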

MV4-11 [10] = experiment: Induction of apoptosis in human MV4-11 cells assessed as induction of PARP cleavage expression at 20 uM after 24 hrs by Western blotting method; assay type: functional, cell-based; how it was run: as §1
[11] = molecular target: MAP kinase-interacting serine/threonine-protein kinase 2 (Homo sapiens, UniProt Q9HBH9); experiment: Inhibition of Mnk2 (unknown origin) pre-incubated for 10 mins before eIF4E peptide substrate addition by ADP-Glo kinase assay
Sequence of MAP kinase-interacting serine/threonine-protein kinase 2 (Q9HBH9 whole entry): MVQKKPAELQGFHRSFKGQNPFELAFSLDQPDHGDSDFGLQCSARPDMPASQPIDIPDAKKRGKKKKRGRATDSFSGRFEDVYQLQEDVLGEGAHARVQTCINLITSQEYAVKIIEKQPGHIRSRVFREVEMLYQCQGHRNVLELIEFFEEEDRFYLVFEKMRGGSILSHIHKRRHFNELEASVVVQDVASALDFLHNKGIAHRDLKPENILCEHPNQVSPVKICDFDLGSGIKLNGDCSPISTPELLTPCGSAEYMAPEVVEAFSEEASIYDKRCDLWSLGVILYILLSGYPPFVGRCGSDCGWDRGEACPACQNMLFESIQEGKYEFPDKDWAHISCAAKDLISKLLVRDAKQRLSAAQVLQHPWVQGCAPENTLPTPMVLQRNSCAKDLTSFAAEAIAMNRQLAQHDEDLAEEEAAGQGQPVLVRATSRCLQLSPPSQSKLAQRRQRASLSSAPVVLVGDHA

MV4-11 [12] = experiment: Induction of apoptosis in human MV4-11 cells at 20 uM after 24 hrs by FITC annexin-V/PI staining based flow cytometry; assay type: functional; how it was run: as §2
MV4-11 [13] = experiment: Induction of cell cycle arrest in human MV4-11 cells assessed as accumulation at S phase at 20 uM after 24 hrs by FITC propidium iodide staining based flow cytometry (reference value: 16.7%); assay type: functional
MV4-11 [14] = experiment: Induction of cell cycle arrest in human MV4-11 cells assessed as accumulation at subG1 phase at 20 uM after 24 hrs by FITC propidium iodide staining based flow cytometry (reference value: 7.7%); assay type: functional
MV4-11 [15] = experiment: Induction of cell cycle arrest in human MV4-11 cells assessed as accumulation at G1 phase at 20 uM after 24 hrs by FITC propidium iodide staining based flow cytometry (reference value: 58.1%); assay type: functional
MV4-11 [16] = experiment: Reduction in cyclin D1 expression in human MV4-11 cells at 20 uM after 24 hrs by Western blotting method; assay type: functional, cell-based
How it was run: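 MV-4-11 AML cells grown in RPMI-1640 with 10% FBS, treated 24 h at the stated concentration against a DMSO diluent control. Lysates probed by Western blot for cyclin D1, with β-actin as loading control and HRP-conjugated anti-mouse/anti-rabbit IgG secondaries.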

MV4-11 [17] = experiment: Effect on total eIF4E protein level in human MV4-11 cells at 20 uM after 24 hrs by Western blotting method; assay type: functional, cell-based; how it was run: as §1
MV4-11 [18] = experiment: Induction of apoptosis in human MV4-11 cells assessed as viable cells level at 20 uM after 24 hrs by FITC annexin-V/PI staining based flow cytometry (reference value: 91.49%); assay type: functional; how it was run: as §2
MV4-11 [19] = experiment: Induction of apoptosis in human MV4-11 cells assessed as necrotic cells level at 20 uM after 24 hrs by FITC annexin-V/PI staining based flow cytometry (reference value: 0.1%); assay type: functional; how it was run: as §2
[20] = molecular target: Mitogen-activated protein kinase 1 (Homo sapiens) (UniProt P28482); experiment: Inhibition of MAPK1 (unknown origin) assessed as reduction in kinase activity at 10 uM using ATP
Sequence of Mitogen-activated protein kinase 1 (Homo sapiens) (P28482 whole entry): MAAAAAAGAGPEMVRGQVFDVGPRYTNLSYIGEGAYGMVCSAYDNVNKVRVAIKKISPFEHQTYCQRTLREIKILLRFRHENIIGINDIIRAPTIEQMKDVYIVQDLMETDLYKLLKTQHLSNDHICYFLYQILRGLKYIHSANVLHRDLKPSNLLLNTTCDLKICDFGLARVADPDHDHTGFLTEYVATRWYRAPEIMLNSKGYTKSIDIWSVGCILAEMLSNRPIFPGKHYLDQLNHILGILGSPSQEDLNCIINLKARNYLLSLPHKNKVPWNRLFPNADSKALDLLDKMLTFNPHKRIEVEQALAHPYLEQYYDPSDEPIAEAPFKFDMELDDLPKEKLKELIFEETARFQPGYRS

[21] = molecular target: Mitogen-activated protein kinase 14 (Homo sapiens) (UniProt Q16539); experiment: Inhibition of SAPK2a (unknown origin) assessed as reduction in kinase activity at 10 uM using ATP
Sequence of Mitogen-activated protein kinase 14 (Homo sapiens) (Q16539 whole entry): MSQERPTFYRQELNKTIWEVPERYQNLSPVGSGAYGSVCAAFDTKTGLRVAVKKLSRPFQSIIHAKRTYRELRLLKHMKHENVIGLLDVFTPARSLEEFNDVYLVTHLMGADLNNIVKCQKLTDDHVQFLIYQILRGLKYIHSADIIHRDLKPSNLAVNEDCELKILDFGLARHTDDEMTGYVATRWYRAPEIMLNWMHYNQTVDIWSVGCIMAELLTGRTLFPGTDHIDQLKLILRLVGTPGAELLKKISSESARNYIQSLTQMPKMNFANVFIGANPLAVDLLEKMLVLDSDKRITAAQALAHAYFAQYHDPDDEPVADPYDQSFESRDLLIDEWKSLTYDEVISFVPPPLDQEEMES

MV4-11 [22] = experiment: Induction of apoptosis in human MV4-11 cells assessed as early apoptotic cells level at 20 uM after 24 hrs by FITC annexin-V/PI staining based flow cytometry (reference value: 3.02%); assay type: functional; how it was run: as §2
Homo sapiens = organism: Homo sapiens; experiment: Inhibition of PI3K (unknown origin) assessed as reduction in kinase activity at 10 uM using ATP
[23] = molecular target: CDK2/Cyclin A2 (Homo sapiens) (UniProt P24941+P20248); experiment: Inhibition of CDK2/cyclinA (unknown origin) assessed as reduction in kinase activity at 10 uM using ATP; assay type: protein-complex assay
[24] = molecular target: Serine/threonine-protein kinase mTOR (Homo sapiens) (UniProt P42345); experiment: Inhibition of mTOR (unknown origin) assessed as reduction in kinase activity at 10 uM using ATP
MV4-11 [25] = experiment: Induction of cell cycle arrest in human MV4-11 cells assessed as accumulation at G2/M phase at 20 uM after 24 hrs by FITC propidium iodide staining based flow cytometry (reference value: 17.5%); assay type: functional
MV4-11 [26] = experiment: Induction of apoptosis in human MV4-11 cells assessed as reduction in Mcl1 expression at 20 uM after 24 hrs by Western blotting method; assay type: functional, cell-based; how it was run: as §1
[27] = molecular target: Serine/threonine-protein kinase pim-1 (Homo sapiens) (UniProt P11309); experiment: Inhibition of PIM1 (unknown origin) assessed as reduction in kinase activity at 10 uM using ATP
Sequence of Serine/threonine-protein kinase pim-1 (Homo sapiens) (P11309 whole entry, looked up): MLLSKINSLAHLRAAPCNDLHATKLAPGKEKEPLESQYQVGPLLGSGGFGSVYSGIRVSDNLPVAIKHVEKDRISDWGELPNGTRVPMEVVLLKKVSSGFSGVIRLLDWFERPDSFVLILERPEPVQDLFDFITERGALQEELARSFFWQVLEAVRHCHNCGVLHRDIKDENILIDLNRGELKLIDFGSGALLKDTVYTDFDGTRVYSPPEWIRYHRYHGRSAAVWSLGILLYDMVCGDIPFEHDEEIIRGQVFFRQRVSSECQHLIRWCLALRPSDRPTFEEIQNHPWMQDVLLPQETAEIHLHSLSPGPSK

Sequence of Receptor-type tyrosine-protein kinase FLT3 (Homo sapiens) (P36888 whole entry): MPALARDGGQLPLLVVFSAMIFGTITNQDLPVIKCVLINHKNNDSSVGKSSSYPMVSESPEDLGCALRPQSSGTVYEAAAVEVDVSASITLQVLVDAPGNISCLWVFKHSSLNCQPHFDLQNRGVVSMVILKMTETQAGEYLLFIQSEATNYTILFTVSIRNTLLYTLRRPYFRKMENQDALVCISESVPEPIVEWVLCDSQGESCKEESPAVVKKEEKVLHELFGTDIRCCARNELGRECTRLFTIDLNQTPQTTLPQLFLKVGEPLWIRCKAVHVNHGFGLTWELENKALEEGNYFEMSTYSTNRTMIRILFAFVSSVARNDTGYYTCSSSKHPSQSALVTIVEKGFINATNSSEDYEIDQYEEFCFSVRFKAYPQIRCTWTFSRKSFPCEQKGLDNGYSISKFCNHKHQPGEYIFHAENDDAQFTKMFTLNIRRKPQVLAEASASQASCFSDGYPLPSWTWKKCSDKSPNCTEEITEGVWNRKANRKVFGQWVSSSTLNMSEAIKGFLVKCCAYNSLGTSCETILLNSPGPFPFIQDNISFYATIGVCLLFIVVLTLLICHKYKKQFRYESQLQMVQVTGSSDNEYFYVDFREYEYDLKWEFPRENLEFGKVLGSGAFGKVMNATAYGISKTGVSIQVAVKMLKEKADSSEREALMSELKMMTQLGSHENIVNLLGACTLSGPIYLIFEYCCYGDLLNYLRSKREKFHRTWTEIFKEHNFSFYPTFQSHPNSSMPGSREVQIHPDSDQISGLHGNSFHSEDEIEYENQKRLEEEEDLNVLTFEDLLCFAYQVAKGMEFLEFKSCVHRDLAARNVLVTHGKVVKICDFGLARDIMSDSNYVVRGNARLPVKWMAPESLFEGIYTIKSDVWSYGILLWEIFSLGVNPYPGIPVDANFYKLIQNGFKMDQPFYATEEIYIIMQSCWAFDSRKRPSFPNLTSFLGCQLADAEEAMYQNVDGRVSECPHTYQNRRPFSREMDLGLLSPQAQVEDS

With `COCCCNC(=O)c1sc2ncnc(Nc3cc(C)cn(C)c3=O)c2c1C` the inhibition [1] was 31%, the Activity (MV4-11 [2]) was “inactive” and the inhibition [3] was “inactive”. The Ki [4] was 5 µM, the Activity (MV4-11 [5]) was “inactive” and the GI50 (MV4-11 [6]) was 5.73 µM. The inhibition [7] was “Active”, the inhibition [8] was “inactive” and the Activity (MV4-11 [9]) was 11.4%. For the same compound, the Activity (MV4-11 [10]) was “Active”, the Ki [11] was 2.63 µM and the Activity (MV4-11 [12]) was 6%. The Activity (MV4-11 [13]) was 8.1%, the Activity (MV4-11 [14]) was 12.5% and the Activity (MV4-11 [15]) was 72.5%. For the same compound, the Activity (MV4-11 [16]) was “Active”, the Activity (MV4-11 [17]) was “inactive” and the Activity (MV4-11 [18]) was 83.96%. The Activity (MV4-11 [19]) was 0.1%, the inhibition [20] was “inactive” and the inhibition [21] was “inactive”. For the same compound, the Activity (MV4-11 [22]) was 4.52%, the inhibition (Homo sapiens) was “inactive” and the inhibition [23] was “inactive”. The inhibition [24] was “inactive”, the Activity (MV4-11 [25]) was 6.9% and the Activity (MV4-11 [26]) was “Active”. The inhibition [27] was “inactive”.

From ChEMBL document CHEMBL3414560, “Discovery of 4-(dihydropyridinon-3-yl)amino-5-methylthieno[2,3-d]pyrimidine derivatives as potent Mnk inhibitors: synthesis, structure-activity relationship analysis and biological evaluation” (Eur J Med Chem, 2015)
